Sampled rows, rich in hits. Any-hit rate of the full collection: about 2.6%.
HSF-1 act: increases HSF-1 driven luciferase reporter signal; NIH3T3-HGL HSF-1 luciferase reporter, MG132, 8 h; 100% = twice DMSO control signal; AID 504408; actives 1.7% (n = 300,000); activation, % at 9 µM;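 active = mean replicate activation of at least 50% with a set share of replicates each reaching 50%; inconclusive = only one of those two conditions met; inactive = mean below 50% and too few replicates reaching it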;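 note: 0% = median of the neutral control wells and 100% = twice that signal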
HSV replic up: increases HSV replication in cells | HSV replication augmentation in cells, fold increase | maximum fold increase | actives 0.005% (n = 220,000) | AID 1956; in the data active = maximum fold increase above about 1.5; inconclusive = no clear call, values can overlap the other calls; tested in PC3 cells
Mdm2 ligase inh: blocks human Mdm2 ubiquitin ligase activity. Q00987. cell-based MDM2 ubiquitination luciferase reporter, 2 h; 0 = plate control, 100 = twice control, blank-subtracted. signal enhancement, % at 5 µM. actives 0.11% (n = 210,000). AID 1230;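 active = signal enhancement of 30% or more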;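 note: luminescence tracks abundance of the self-degrading MDM2-luciferase fusion protein; higher signal means inhibition of MDM2 E3 ligase activity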
Target sequence (Q00987 whole entry, looked up, the tested form may be a part): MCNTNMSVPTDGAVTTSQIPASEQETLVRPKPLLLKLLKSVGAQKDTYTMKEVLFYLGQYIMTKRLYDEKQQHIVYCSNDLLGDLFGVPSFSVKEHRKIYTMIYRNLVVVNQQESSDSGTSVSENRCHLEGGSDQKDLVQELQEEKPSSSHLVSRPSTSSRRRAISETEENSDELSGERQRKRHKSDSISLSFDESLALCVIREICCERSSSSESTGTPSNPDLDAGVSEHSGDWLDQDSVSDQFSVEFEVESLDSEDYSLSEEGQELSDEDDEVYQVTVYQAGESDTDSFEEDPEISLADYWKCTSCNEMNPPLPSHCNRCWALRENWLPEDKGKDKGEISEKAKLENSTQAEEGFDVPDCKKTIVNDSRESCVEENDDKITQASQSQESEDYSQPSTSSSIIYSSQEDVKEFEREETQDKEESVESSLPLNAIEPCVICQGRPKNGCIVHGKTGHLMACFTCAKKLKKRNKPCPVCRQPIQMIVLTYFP
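System: stable MDM2–luciferase fusion reporter cells / Input: 2000 cells seeded into each well / Schedule: 4 h settle plus 2 h compound, 37 °C / Compound: single-point 5 µM / Buffer or medium: cells held in DMEM / Benchmarks: control and blank well means / Evaluation: percent signal gain over controls, blank-subtracted / Measured by: luciferase luminescence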
Hsp70 act: transcriptional activators of Hsp70. AID 1203. actives 0.04% (n = 200,000). activation, % at 10 µM. HeLa Hsp70 promoter luciferase reporter, luminescence; scaled: vehicle 0, proteasome-inhibitor control 100%;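 active = activation above the mean across all tested compounds plus 3 SD, cutoff set per campaign, cut at about 5.5% in these data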;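 note: 100% = MG132 at 30 µM as the positive control and 0% = DMSO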
Rad51 HR inh: blocks human Rad51 in homologous recombination | hRad51 DNA strand exchange, fluorescence dequenching | inhibition, % at 10 µM | actives 0.085% (n = 200,000) | AID 1385;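 active = inhibition above 40% at the single screening dose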;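 note: 0% = DMSO control wells and 100% = blanks with heterologous ssDNA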
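Material: Human Rad51 nucleoprotein filaments preassembled on unlabelled ssDNA | Also added: Labelled 47-mer dsDNA for strand exchange | Dosing: Single dose, 10 µM final compound | Schedule: 30-min compound preincubation and 15-min exchange, both room temperature | Technique: Fluorescence dequenching at 485/520 nm | Measure: Percent inhibition relative to plate controls and blanks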
HSF1 inh: HSF1 inhibition | activity change, negative = inhibition, % at 7.5 µM (by protocol) | actives 0.77% (n = 300,000) | AID 2098 | NIH3T3-HGL HSE-luciferase, MG132-induced, luminescence 8 h; hits give low values;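 active = more than half of replicate wells show activity change below -50%, luminescence cut by over half; inconclusive = some wells, but at most half, below -50%; inactive = no replicate well below -50%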;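 note: luciferase reports HSF-1 transcriptional activity via heat shock element; 0% = median of DMSO wells and -100% = zero luminescence signal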
Starred values were filed as active, the others as inactive; i = inactive; ? = inconclusive; / = no result shown.

SMILES	HSF-1 act	HSV replic up	Mdm2 ligase inh	Hsp70 act	Rad51 HR inh	HSF1 inh
CCOC(=O)c1ccc2nc(NC(=O)c3ccco3)sc2c1	69.4*	/	-63.5	-0.2	/	27.9
Cc1ccc(OCC(=O)Nc2ccc(S(=O)(=O)Nc3onc(C)c3C)cc2)cc1	9.6	i	-1.3	-0.2	3.1	-6.7
COc1ccc(-c2csc(Nc3cccc(C)n3)n2)cc1C	98.2*	/	/	/	/	41.5
CCS(=O)(=O)c1ccc(O)c(NC(=O)c2cc(OC)c(OC)c(OC)c2)c1	3.0	i	-20.3	-0.3	4.8	-0.1
Cc1cc(C(=O)CSc2nc(N)cc(N)n2)c(C)n1C1CC1	-4.7	i	-26.2	-0.1	-21.7	-7.0
O=C(Nc1cccc([N+](=O)[O-])c1)c1cnccn1	4.2	i	-8.2	-0.2	-6.7	1.5
CC1=NNC(=O)C1CC(=O)N/N=C/C(Br)=C/c1ccccc1 (stereo not drawn)	-8.0	i	-10.4	/	17.5	-10.3
COc1ccc(CCNCc2cc(C)n(-c3ccc(OC)cc3)c2C)cc1	66.9*	/	/	/	/	17.6
CN(Cc1ccccc1)C(=O)c1ccccc1NC(=O)C1=CSCCO1	-79.1	/	/	/	/	-76.1*
N#Cc1c(N)c(C#N)c(-c2ccc3c(c2)OCO3)c2c1CCCC2	-17.1	i	-15.4	/	/	1.5
COc1cccc(NC(=S)N(CCCN2CCCC2)Cc2ccco2)c1	44.7	i	8.8	-0.1	-8.7	6.5
CC(=C/c1ccccc1)/C=N/Nc1nc(N2CCCCC2)nc(N2CCCCC2)n1	-7.5	i	-8.3	-0.2	1.1	-3.0
CCN(Cc1ccccc1)C(=O)C1CCN(Cc2ccc(SC)cc2)CC1	-10.8	i	-8.6	-0.3	23.1	-1.2
CN(C)/C=C/C(=O)c1cccc(Oc2ncccn2)c1	71.5*	i	-3.5	0.0	6.3	48.8
CCOC(=O)c1ccc(NC(=O)Cn2ncc(Cl)c(Cl)c2=O)cc1	-94.2	i	10.3	5.8*	-4.8	-93.5*
O=C(Nc1ccc(Cl)cc1Cl)C1=Cc2ccccc2OC1	52.6*	i	-47.1	0.6	-10.4	31.8
Cc1ccc(-c2cc(-c3ccccc3)c(C#N)c(Br)n2)cc1	-3.7	i	-7.5	-0.2	-5.7	-4.0
O=C1NC2(CCCC2)C(=O)N1CC(=O)N(Cc1ccccc1)c1ccccc1	-1.9	/	/	/	/	-4.6
O=S(=O)(Nc1ccncc1)c1ccc(Cl)cc1	-77.4	i	-2.0	-0.1	0.9	-71.4*
COC(=O)CCC(=O)OC1(C)C(=O)C=C2C=C(C3CC3)OC=C2C1=O (stereo not drawn)	-19.9	i	/	/	-10.2	-13.6
CC(=O)c1cccc(NC(=O)C2CC(=O)N(CCc3ccccc3)C2)c1 (stereo not drawn)	-68.1	i	-4.5	0.0	-3.1	-59.2*
NC(=O)CC(NC(=O)c1ccc(Br)cc1)c1ccc(N2CCCCCC2)c([N+](=O)[O-])c1 (stereo not drawn)	74.0*	/	/	/	/	45.5
CCN(CC)S(=O)(=O)c1cc(NC(=O)Cn2ncc(Cl)c(Cl)c2=O)ccc1C	120.5*	i	13.9	/	-3.6	81.2
CCN(C(=O)c1cnc(OC)cc1C(F)(F)F)c1ccc(Cl)cc1Cl	15.3	i	-16.6	/	-2.0	2.3
Cc1ccc(-n2cc3c(=O)n(C)c(=O)n(C)c3c2)cc1C	-17.7	i	2.6	0.4	15.3	-15.9
SMILES	HSF-1 act	HSV replic up	Mdm2 ligase inh	Hsp70 act	Rad51 HR inh	HSF1 inh
COC(=O)[C@@H](Cc1ccccc1)NC(=O)[C@H]1CCC(=O)N1C(=O)OCc1ccccc1	11.0	/	/	/	/	-0.5
CCOC(=O)c1c(NC(=S)Nc2ccccc2)sc2c1CCCCC2	-7.2	i	-5.2	-0.1	4.2	-2.6
O=C1OCC2=C1C(c1ccccc1)CC(=O)N2c1ccccc1 (stereo not drawn)	2.0	i	-4.0	-0.4	51.3*	0.7
Cc1cc(SCC(=O)N/N=C/c2ccc(O)c(O)c2)c(C)cc1Br	63.1*	i	/	-0.3	1.5	41.0
COc1cc2[nH]c(=S)nc(NCc3cccs3)c2cc1OC	122.8*	i	-3.2	0.1	18.8	60.6
COCCNC(=O)C(c1ccc(C)cc1)N(C(=O)CCC(=O)Nc1ccccn1)c1ccccc1C (stereo not drawn)	77.8*	/	/	/	/	27.1
Cc1c(C#N)c(O)n(CCO)c(=O)c1N=Nc1ccc2c(c1)COC2=O	67.5*	i	-15.9	/	-12.6	67.1
CCOC(=O)COc1ccccc1C(=O)c1cnn(-c2ccccc2)c1	25.9	/	/	/	/	26.0
CC(C)C[C@H](NC(=O)C1CCN(S(=O)(=O)c2ccccc2)CC1)C(=O)NCc1ccncc1	-1.9	/	/	/	/	4.0
C/C(=N/NC(=O)CNC(=O)COc1ccccc1)c1ccc(Cl)cc1	12.9	/	/	/	/	-4.3
Cc1ccc(NC(=O)CCn2c(=O)oc3ccccc32)cc1	15.1	i	8.8	-0.1	1.3	0.3
CCN(CC(=O)Nc1c(F)cccc1F)C(=O)CCc1nc2ccccc2c(=O)[nH]1	23.9	/	/	/	/	2.0
Fc1cc2[nH]c(=S)[nH]c2c(Br)c1N1CCSCC1	16.4	/	/	/	/	-1.2
COC(=O)Cc1[nH]n(-c2nc3ccccc3s2)c(=O)c1C(C)=Nc1ccc(C)cc1	5.6	i	-83.8	-0.4	9.3	2.0
COc1ccc(-c2nc(-c3cccnc3)no2)cc1	43.7	i	-46.1	/	/	13.0
CC(O)CN=c1cc(-c2ccccc2)oc2ccc(Cl)cc12 (stereo not drawn)	30.8	i	-3.0	0.0	-4.9	26.9
Clc1cccc(/C=N\Nc2nccs2)c1	142.8*	i	-15.2	-0.2	1.6	103.4
C/C(=N\OC(=O)c1ccc(F)cc1)c1ccc(F)c(F)c1	53.7*	i	-6.6	/	19.4	19.9
O=C(N/N=C/c1ccccn1)c1ccc([N+](=O)[O-])cc1	-85.2	i	0.4	-0.3	-54.5	-81.3*
CCc1noc(C)c1C(=O)N(Cc1ccccc1)c1c(N)n(CCOC)c(=O)[nH]c1=O	0.6	/	/	/	/	-2.8
COc1cccc(CNc2nc3ccccc3n2C(C)C)c1O	181.7*	/	/	/	/	152.7
COc1ccc(-c2cc(C(=O)N3CCCCCC3)no2)cc1	59.7*	/	/	/	/	25.3
C/C(=N\NC(=O)c1ccco1)c1ccc(NC(=O)c2ccccc2)cc1	94.2*	i	-4.8	-0.2	16.2	47.3
O=c1[nH]c(/C=C/c2ccc(Br)cc2)nc2ccccc12	64.6*	/	/	/	/	40.8
CCC(C)(C)NC(=O)C(c1ccc(C)cc1)N(Cc1cccs1)C(=O)c1ccc2c(c1)OCCO2 (stereo not drawn)	55.2*	/	-10.2	-0.3	/	22.5
Cc1nn(Cc2ccccc2Cl)c(Cl)c1C(=O)NCCc1ccccc1	61.1*	i	-18.3	-0.1	-3.3	40.5
O=C(NC1CCN(C(=S)NCc2ccco2)CC1)c1cccc(F)c1	15.7	i	4.4	-0.2	7.0	-1.2

Assay outcomes as filed in PubChem.
